Measurements reported in the array DNA melting data of Ke et al. (doi:10.1101/2024.01.08.574731).

Assays:
[1] = folding enthalpy; higher = less favourable; fluorescence melt of hairpins on a sequencing array, two-state fit; conditions: sodium 0.088 M
Method in brief: (§1)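 Cy3 signals were normalised both to pre-quench Cy3 and to control constructs. They came from library hairpins carrying annealed Cy3 and quencher oligos on a sequenced MiSeq flow cell, imaged in 50 mM Na-HEPES pH 8.0, 25 mM NaCl, in 2.5 °C steps up to 60 °C. Bootstrapped two-state fits gave melting temperature and folding enthalpy, and four replicates were combined by inverse variance. Fitted temperatures were then raised by 9.35 °C to match UV melts.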

[2] = melting temperature; fluorescence melt of hairpins on a sequencing array, two-state fit, raised by 9.35 °C to match UV melts; conditions: sodium 0.088 M
Method in brief: as §1

| Sequence | folding enthalpy [1] [kcal/mol] | Tm [2] [°C] |
| --- | --- | --- |
| GATCCGCGACCGGATC ((((((....)))))) | -38.4 | 54.8 |
| GTCGCCGAAAGGCCAGAC ((((((....)))..))) | -13.5 | 40.7 |
| GCCACAGGAAACTGTAGC ((.((((....)))).)) | -24.3 | 39.4 |
| GAGGGACGAAAGTCTCTC (((.(((....))).))) | -32.4 | 55.4 |
| GGGAAGCGAAAGCTGCCC (((.(((....))).))) | -23.2 | 65.2 |
| GGTGCCGAAAGGCCAACC ((((((....)))..))) | -12.7 | 44.1 |
| GCATCCCGAAAGGGTGC (((.(((....)))))) | -15.5 | 61.5 |
| GCCAACGAAAGTTTCGGC ((((((....)))..))) | -18.4 | 39 |
| GAACGGCGAAAGCCTTC (((.(((....)))))) | -12.4 | 39.3 |
| GCGTCGCGAAAGCGTGGC ((..(((....)))..)) | -14.9 | 49.8 |
| CGTTACCGGAAACGGACG (((..(((....)))))) | -17 | 36.9 |
| GTCATCCGAAAGGACGAC (((.(((....))).))) | -36.4 | 49.3 |
| GGGATCGGAAACGGTCTC (.((.((....)).)).) | -22.1 | 39.6 |
| GGCAGCGCGAAAGCGGCC (((..(((....)))))) | -17.3 | 58.3 |
| GGCGCCGGAAACGACGCC ((((.((....)).)))) | -33.6 | 66.4 |
| GGCGCCGGAAACGGCACC ((.((((....)))).)) | -26.8 | 60.5 |
| GTAGAAGAAATTCTAC ((((((....)))))) | -26.5 | 39.4 |
| GATCCGAAATCGGATC ((((((....)))))) | -35.4 | 54.9 |
| GCTTCCTCGAAAGAGAGC (((..(((....)))))) | -12.7 | 28.9 |
| GTGCACGCGAAAGCGCAC (((..(((....)))))) | -15.4 | 56.3 |
| GGTAAGGGAAACTTTACC (((((.(....).))))) | -21.3 | 36.4 |
| GCAAGGCGAAAGCCTAGC ((.((((....)))).)) | -18.4 | 61.7 |
| GATCTATAGATAGATC ((((((....)))))) | -32.6 | 39.9 |

| Sequence | folding enthalpy [1] [kcal/mol] | Tm [2] [°C] |
| --- | --- | --- |
| GGCAGTGGAAACACCGCC (((.(((....))).))) | -27.1 | 50.6 |
| GCGTCCGAAAGGACCGC ((((((....))).))) | -19.6 | 66.7 |
| GCTGGCGAAAGCCGTAGC ((((((....)))..))) | -13.9 | 58.9 |
| GATCATTCCGATGATC ((((((....)))))) | -41.3 | 49.1 |
| GACGGGCGAAAGCCTGTC (((.(((....))).))) | -26.2 | 67.3 |
| GCGCCCGAAAGGGACCGC ((((((....)))..))) | -22.7 | 50.3 |
| GCGTGCCGAAAGGCCCGC (((.(((....))).))) | -21.6 | 68.9 |
| GATCTAAAAATAGATC ((((((....)))))) | -10.6 | 28.2 |
| CCAGTGAAAACTGG (((((....))))) | -19.8 | 50.8 |
| GGGAATGGAAACATCCCC (((.(((....))).))) | -24.7 | 42.2 |
| GAAATTGCGAAAGCATTC (((..(((....)))))) | -6.33 | 23.4 |
| GGAAGACGAAAGTCGTCC (((.(((....))).))) | -18.9 | 56.2 |
| GCGGGCTCCGC ((((...)))) | -21.6 | 58.5 |
| GCGCACGGAAACGCGCGC ((((.((....)).)))) | -40.6 | 69 |
| GCTTCGCGAAAGCGGTGC ((..(((....)))..)) | -14.6 | 49.3 |
| GAACTGCGAAAGCATTC (((.(((....)))))) | -11.7 | 30.9 |
| GAAGGCGAAAGCCTTTC ((((((....))).))) | -10.6 | 53.7 |
| GATCACCAACGTGATC ((((((....)))))) | -41.6 | 53.8 |
| GAAAAGCGAAAGCTATTC (((.(((....))).))) | -19.5 | 36.4 |
| GATCGTATGAACGATC ((((((....)))))) | -31 | 53.6 |
| GATCTCACATGAGATC ((((((....)))))) | -40.1 | 52.5 |
| GGCACTCGAAAGAGGCC (((.(((....)))))) | -21.5 | 57.8 |
| GGGAACGGAAACATTCCC (((((.(....).))))) | -32.6 | 39.4 |

| Sequence | folding enthalpy [1] [kcal/mol] | Tm [2] [°C] |
| --- | --- | --- |
| GATCGCAATGCGATC ((((((...)))))) | -33 | 68.5 |
| GTGACGACGAAAGTCCAC (((..(((....)))))) | -13 | 38.2 |
| GGCTTGGGAAACTGAGCC ((((..(....)..)))) | -32.9 | 45.7 |
| GATCGGACTGCCGATC ((((((....)))))) | -42 | 55.5 |
| GCTGCGCGAAAGCCCAGC ((((.((....)).)))) | -31.1 | 63.5 |
| GTGTCCACGAAAGTGCAC (((..(((....)))))) | -15.1 | 39.3 |
| GGAACCGAAAGGTCTTCC ((((((....)))..))) | -20.3 | 38.7 |
| GGCCTAACGAAAGTTGCC (((..(((....)))))) | -20.9 | 38.7 |
| GCCCACGGAAACGTGAGC ((.((((....)))).)) | -27.2 | 50.9 |
| GCCGCCGAAAGGCTCGGC ((((((....)))..))) | -17.6 | 56.7 |
| GCACCAGGAAACCGGTAC (.(((.(....).))).) | -8.98 | 22.2 |
| GCGTTCTGACGC ((((....)))) | -25.1 | 55.3 |
| GACTCCGAAAGGATGGTC ((((((....)))..))) | -21.7 | 39.4 |
| GGCACTGGAAACGGTGTC (.(((.(....).))).) | -28.1 | 41.7 |
| GCTTGGCGAAAGCAAAGC ((((.((....)).)))) | -36.5 | 63.7 |
| GCCGCGGGAAACCGCAGC ((.((((....)))).)) | -16.9 | 59.3 |
| GATTCCGAAAGGAACATC ((((((....)))..))) | -12 | 25.2 |
| GAGAGGCGAAAGCCCCTC (((.(((....))).))) | -17.3 | 51.7 |
| GTGGAATCGAAAGATCAC (((..(((....)))))) | -19.2 | 33.9 |
| GGTAGGGCGAAAGCCACC (((..(((....)))))) | -14 | 41.9 |
| CGCCTCGGAAACGACGCG (((.(((....))).))) | -33.9 | 45.7 |
| GTCCCCGAAAGGGTCGAC ((((((....)))..))) | -13.6 | 35.4 |
| GCGCGTGGAAACACGTGC ((.((((....)))).)) | -52.1 | 64.1 |

| Sequence | folding enthalpy [1] [kcal/mol] | Tm [2] [°C] |
| --- | --- | --- |
| GATCCCTCCAGGGATC ((((((....)))))) | -39.1 | 63.9 |
| GACTACGCGAAAGCGGTC (((..(((....)))))) | -15.1 | 38 |
| GAAGAGCGAAAGCTTTTC (((.(((....))).))) | -24.1 | 44.7 |
| GCGAAGATCGC ((((...)))) | -13.7 | 49.5 |
| GCTTAGCGAAAGCTCAGC (((.(((....))).))) | -33.7 | 49.1 |
| GATCCGGGGGCGGATC ((((((....)))))) | -38.3 | 60.1 |
| GTATGTCGAAAGACCTAC (((.(((....))).))) | -19.2 | 39.6 |
| GAGCTTGGAAACAAGTTC ((.((((....)))).)) | -25.9 | 44.1 |
| GTTCATGGAAACGTGAAC (((((.(....).))))) | -40.6 | 46.4 |
| GCCACGCGAAAGCGCCGC ((..(((....)))..)) | -8.83 | 29.1 |
| GCCTGCCGAAAGGCCGGC (((.(((....))).))) | -22.4 | 64.3 |
| GGTGTGGCGAAAGCCACC (((..(((....)))))) | -7.44 | 49 |
| GCGGAGCGAAAGCTGTGC ((..(((....)))..)) | -14.2 | 51 |
| GTCTTGCGAAAGCAGGAC (((.(((....))).))) | -27.4 | 58 |
| GCGGACCCGAAAGGGCGC (((..(((....)))))) | -18 | 59.5 |
| GCTTATCGAAAGATTAGC (((.(((....))).))) | -35.9 | 44.8 |
| GCGCCAGGAAACTGACGC (((.(((....))).))) | -43.1 | 56 |
| GCTGCACGAAAGTGAGC (((.(((....)))))) | -18.8 | 51.3 |
| GTACCAGGAAACTGGTAC (((((((....))))))) | -40.4 | 62.2 |
| GCGTATGCACGC ((((....)))) | -13.3 | 54.3 |
| GCACCCGAAAGGGAATGC ((((((....)))..))) | -20.1 | 45.3 |
| GCGAAGCCTCGC ((((....)))) | -8.82 | 50.6 |
| GATCTCGAAGAGATC ((((((...)))))) | -34.2 | 68.5 |
